Screens as filed in PubChem BioAssay.
Hep lipid drop: inhibitors of hepatocyte lipid droplet formation, primary screen, imaging, high-throughput imaging, BODIPY stain; AML12 mouse hepatocytes, oleate lipid droplets; inhibition, % at 6.5 µM; 0.4% of 240,000 active; AID 1656, 2009;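 active = lipid droplet intensity inhibited by at least 50%, with more than 500 cells counted; inconclusive = wells with under 300 cells, treated as cytotoxic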
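Test system: AML12 mouse liver cells; schedule: overnight exposure; technique: high-content imaging of BODIPY-stained droplets and DAPI nuclei; read-out: % inhibition of corrected integrated BODIPY droplet signal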
NS3 helicase inh: inhibitors of HCV NS3 helicase, primary screen, biochemical, Cy5 molecular beacon fluorescence; Hepatitis C virus NS3 helicase; NS3 helicase DNA unwinding; inhibition, % at 10.9 µM; 0.56% of 290,000 active;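 active = inhibition above the mean of all tested compounds plus 3 SD, set per campaign, cut at about 35% in these data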;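 also: 0% = DMSO wells and 100% = thioflavine S control wells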
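System: NS3 helicase fragment of HCV / Schedule: 1 h at 25 °C / Control set: DMSO alone as 0% and 110 µM thioflavine S as 100% / Reagent: Cy5/quencher beacon DNA duplex and ATP to start / Technique: Cy5 fluorescence / Replication: singlicate / Evaluation: % inhibition of end-to-start signal ratio versus controls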
HSF-1 act: HSF-1 activators, primary screen, NIH3T3-HGL cells, MG132 stress, luminescence, single point | NIH3T3-HGL HSF-1 luciferase reporter, 8 h; 100% = twice DMSO control signal | activation, % at 9 µM | 1.7% of 300,000 active | AID 504408, 2011;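 active = mean replicate activation of at least 50% with a set share of replicates each reaching 50%; inconclusive = only one of those two conditions met; inactive = mean below 50% and too few replicates reaching it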;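 also: 0% = median of the neutral control wells and 100% = twice that signal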
HSF1 inh: HSF1 inhibitors in luciferase reporter cells, primary screen, cell-based, NIH3T3, luminescence; NIH3T3-HGL HSE-luciferase, MG132-induced, luminescence 8 h; active compounds read low; activity change, negative = inhibition, % at 7.5 µM (by protocol); 0.77% of 300,000 active;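 active = more than half of replicate wells show activity change below -50%, luminescence cut by over half; inconclusive = some wells, but at most half, below -50%; inactive = no replicate well below -50%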;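 also: luciferase reports HSF-1 transcriptional activity via heat shock element; 0% = median of DMSO wells and -100% = zero luminescence signal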
HSP90 inh: HSP90 inhibitors, primary screen, cell lysate, luminescence; Heat shock protein HSP 90 (rabbit reticulocyte lysate; luciferase refolding); Rabbit reticulocyte lysate, luciferase refolding luminescence, 3 h; inhibition, % at 5.6 µM; 0.91% of 290,000 active; AID 1789, 2009;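 active = inhibition above the screen-wide mean plus 3 SD, computed separately per campaign, cut at about 16% in these data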;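 also: 0% = DMSO wells and 100% = 60 µM geldanamycin wells; inhibitors lower the luminescence because luciferase stays unfolded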
NS3 helicase cf: HCV NS3 helicase inhibitors, retest, confirmation, biochemical, Cy5 molecular beacon fluorescence, triplicate. shares compounds with NS3 helicase inh. NS3 helicase DNA unwinding. inhibition, % at 10.9 µM. 31% of 1,600 active. AID 1943, 2009;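 active = inhibition above the mean of all tested compounds plus 3 SD, cutoff set per campaign, cut at about 36% in these data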
DNA FID counter: compounds displacing fluorescent DNA intercalator, artefact control for HCV NS3 helicase inhibitor project, biochemical, FID fluorescence, triplicate; shares compounds with NS3 helicase inh; DNA fluorescent intercalator displacement; inhibition, % at 7.9 µM; 4% of 1,600 active; in the data active = inhibition above about 37%;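 also: 0% = vehicle and 100% = reference compound; higher means more displacement of ethidium bromide from the DNA hairpin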
FID counter DR: compounds displacing fluorescent intercalator from DNA, dose response, counter-screen for HCV NS3 helicase inhibitor project, biochemical, fluorescence; shares compounds with NS3 helicase inh; fluorescent intercalator displacement from DNA; IC50, µM; 120 tested, under 10 active; AID 2172, 2009; call rule not given here
An asterisk follows results filed as active; u = inconclusive; x = not tested or not shown. This is a sample that favours compounds with a hit; in the whole collection about 3.8% have one here.

SMILES	Hep lipid drop	NS3 helicase inh	HSF-1 act	HSF1 inh	HSP90 inh	NS3 helicase cf	DNA FID counter	others
COc1cc(/C=N/N2CCOCC2)ccc1OCc1ccccc1	-1.1	6.3	16.7	26.5	-8.8	x	x
C#CCOc1ccc(/C=C2/C(=O)N(c3cccc(C(=O)O)c3)N=C2C)cc1OC	-1.6	39.8*	3.6	1.3	14.2	8.1	11.9
C/C1=C\CCC2C(/C=C(\C)CC1)OC(=O)C2CN1CCCCC1 (centres undefined)	2.4	5.1	-18.6	-8.6	0.0	x	x
COc1ccc(-c2cc(Cl)cc3c(=O)c4ccccc4n(C)c23)cc1F	-6.5	66.5*	-36.3	-18.0	2.6	-3.2	-10.1
COc1cc(CCCN2C(=S)NC[C@H]2Cc2ccc(O)cc2)cc(OC)c1OC	-2.2	-2.0	-7.0	-2.5	0.0	x	x
O=C(Nc1ccccc1N1CCOCC1)c1cccnc1Cl	17.4	53.3*	-7.0	-1.0	-0.7	-17.5	-3.6
CCOP(=O)(OCC)c1nc(-c2ccc(Cl)cc2Cl)oc1N1CCOCC1	33.8	-2.1	7.8	9.2	4.6	x	x
CC(=O)Nc1ccc(C(=O)OCCCOC(=O)c2ccc(NC(C)=O)cc2)cc1	4.4	12.5	4.5	3.3	-3.4	x	x
Cc1ccccc1NC(=O)c1sc2nc3c(c(-c4ccco4)c2c1N)CCCC3	5.3	44.0*	8.0	3.1	-2.0	-12.2	-26.6
O=C(Nc1ccccc1C(=O)NC(Cc1c[nH]c2ccccc12)C(=O)O)c1ccccc1 (centres undefined)	1.8	39.7*	-8.5	-1.1	-3.5	42.3*	-36.0
Cc1ccc(-c2nn(Cc3ccccc3)cc2/C=C/C(=O)O)cc1	x	43.6*	36.6	5.6	2.3	9.7	-8.8
Cc1ccc(-c2nc3c(Cl)cc(Cl)cc3c(=O)n2O)cc1	-1.9	36.0*	8.1	2.4	-1.5	61.9*	-3.0
COc1ccc(C(=O)NC(=C(Cl)Cl)S(=O)(=O)c2ccc(C)cc2)cc1	-1.2	-3.5	10.1	12.5	3.4	x	x
CN(CCC#N)C(=O)COC(=O)c1c2c(nc3ccccc13)/C(=C/c1ccco1)CC2	19.2	77.3*	-10.9	-6.0	4.7	-1.1	2.8
O=C(CCc1nnc(Cc2ccc(-c3ccccc3)cc2)o1)NCCc1cccnc1	-3.3	-10.4	16.1	0.9	-1.2	x	x
Nc1[nH]n2c(=O)cc(-c3ccccc3)nc2c1N=Nc1ccc2c(c1)OCO2	-7.2	16.2	-1.3	-4.5	1.6	x	x
Cc1ccccc1NC(=O)CSc1nnc(-c2ccco2)c(-c2ccco2)n1	x	40.7*	35.0	16.6	1.7	51.3*	-8.4	FID counter DR=>79.4
Oc1c(Br)cc(Br)c(/C=N/n2c(-c3ccccc3)n[nH]c2=S)c1Br	-1.0	39.5*	19.8	-4.1	-2.7	68.8*	13.2
Cc1ccc(Cn2c(/C=C/c3ccco3)nc3ccccc32)cc1	-7.6	42.9*	11.8	-2.3	3.2	-13.1	-1.5
Cc1ccc(NC(=O)CN(C)C(=O)C(C)OC(=O)c2ccccc2NCCO)cc1 (centres undefined)	x	x	-3.9	-1.6	x	x	x
O=C1NC(=S)S/C1=C\c1ccc(SCc2ccco2)o1	15.4	75.8*	x	x	-1.9	81.0*	31.1
O=C(N/N=C/c1cc([N+](=O)[O-])ccc1O)C(O)(c1ccccc1)c1ccccc1	2.7	46.1*	-35.3	-41.2	-7.5	-7.9	18.9
Cc1nnc(-c2ccco2)c2cn(-c3cccc(Br)c3)nc12	39.9	39.0*	26.0	5.7	3.3	3.7	8.9
CCCCC(CCC(=O)O)(C(=O)OCC)c1csc(Nc2ccc(C)cc2)n1 (centres undefined)	11.7	27.8	-27.9	-9.1	-8.3	x	x
Cc1ccc(C(CC(=O)O)NC(=O)CN2C(=O)c3ccccc3C2=O)cc1 (centres undefined)	x	4.6	-2.1	-7.0	0.6	x	x
SMILES	Hep lipid drop	NS3 helicase inh	HSF-1 act	HSF1 inh	HSP90 inh	NS3 helicase cf	DNA FID counter	others
Nc1c(C(=O)Nc2ccccc2)sc2nc3c(c(-c4ccco4)c12)CCC3	x	41.2*	2.0	-2.3	0.6	-10.1	-16.3
CCC(=O)Nc1c(S(=O)(=O)c2ccc(C)cc2)c2nc3ccccc3nc2n1C(C)c1ccccc1 (centres undefined)	42.8	-10.6	12.1	-0.3	-3.5	x	x
COc1ccccc1CN1CC(C(=O)NCCCc2ccc(F)cc2)CCC1=O (centres undefined)	6.3	-9.0	16.8	11.6	-2.1	x	x
O=c1c2ccccc2[nH]c(=S)n1CCc1ccccc1	1.8	-9.9	35.1	21.4	-3.0	x	x
Cc1cc(C)c(O)c(-c2cc(C(=O)Nc3cccnc3)[nH]n2)c1	8.3	-8.4	1.7	0.6	0.5	x	x
CC(C)CSC1=NSC2=NC(=O)/C(=C\c3cccs3)C(=N)N12	x	37.2*	32.9	13.0	0.9	53.1*	11.6
Cc1ccccc1COc1ccc(-c2nnn(CC(=O)O)n2)cc1	-2.9	39.7*	-12.8	-5.2	-3.1	26.6	-14.9
CCOC(=O)c1cnc(SCc2ccc(C)cc2)nc1N	-22.3	10.7	u	31.6	-1.1	x	x
CCNC(=S)N(CCCN(C)C)Cc1cc2cc3c(cc2[nH]c1=O)OCCO3	-11.2	13.2	-3.5	4.4	-1.7	x	x
COc1cccc(N(CC(=O)N2CCCC2)S(C)(=O)=O)c1	10.3	3.5	14.4	4.8	1.8	x	x
COc1ccc(-c2cc(C(=O)N3CCOCC3)no2)cc1OC	x	3.6	-9.6	-15.6	6.2	x	x
CNC(=O)C(=O)NCCCN1CCOCC1	7.0	-3.8	-3.5	-0.5	0.8	x	x
CN(Cc1ccco1)C(=O)Cn1nc(-c2ccc(Cl)cc2)ccc1=O	-13.4	0.2	1.3	-1.2	1.9	x	x
Cc1ccc(NC(=O)CN2C(=O)N/C(=C/c3ccco3)C2=O)cc1	x	39.0*	3.2	1.8	-0.4	8.9	6.8
CC(=O)N1CCc2cc(S(=O)(=O)NC(Cc3ccccc3)C(=O)O)ccc21 (centres undefined)	0.8	-5.1	-22.2	-3.6	0.8	x	x
NS(=O)(=O)c1cccc(C(=O)NC2CCSc3ccccc32)c1 (centres undefined)	-16.2	7.0	12.1	4.0	3.8	x	x
CCOC(=O)Cn1nnc(-c2ccc([N+](=O)[O-])cc2)n1	12.3	24.9	-9.7	0.0	3.1	x	x
COc1ccc(Cc2nc3ccc(C(=O)N4CCCCC4CCO)cc3o2)cc1 (centres undefined)	-20.7	-2.3	8.4	-4.6	-9.4	x	x
